Measured values taken from ChEMBL document CHEMBL3259629, “Discovery and optimization of piperidyl-1,2,3-triazole ureas as potent, selective, and in vivo-active inhibitors of α/β-hydrolase domain containing 6 (ABHD6)” (J Med Chem, 2013).
Calls of active or inactive are those of the source. No cut-off for these calls is given here.

Assays:
Type in all cases: functional, organism-based
Mus musculus [1] = assay: In vivo inhibition of ABHD6 in C57Bl/6 mouse liver at 5 to 10 mg/kg, ip after 4 hrs by FP-rhodamine/HT-10-labelled gel-based competitive assay
Outline: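 C57Bl/6 mice dosed i.p. at 1–40 mg kg⁻¹ in 18:1:1 saline/ethanol/PEG40, 10 μL g⁻¹, for 4 hr, then killed. Brain and liver membrane proteomes labelled with FP-rhodamine or HT-01 (1 μM, 30 min, 37 °C) and resolved by SDS-PAGE with in-gel fluorescence scanning.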

Mus musculus [2] = assay: In vivo inhibition of DDH2 in C57Bl/6 mouse liver and bain at 0.1 to 1 mg/kg, ip after 4 hrs by FP-rhodamine-labelled gel-based competitive ABPP assay
Outline: (§1)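 C57Bl/6 mice dosed i.p. at 0.1, 0.5 or 1 mg kg⁻¹ in 18:1:1 saline/ethanol/PEG40 (ethoxylated castor oil), 10 μL g⁻¹. Killed after 4 hr under isoflurane by cervical dislocation. Brain and liver membrane fractions (100,000 × g) labelled with FP-rhodamine or HT-01 (1 μM, 30 min, 37 °C), then SDS-PAGE and in-gel fluorescence scanning. Liver ABHD6 read from HT-01 gels.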

Mus musculus [3] = assay: In vivo inhibition of DAGLbeta in C57Bl/6 mouse liver and bain at 0.1 to 1 mg/kg, ip after 4 hrs by FP-rhodamine-labelled gel-based competitive ABPP assay; outline: as §1
Mus musculus [4] = assay: In vivo inhibition of MGLL in C57Bl/6 mouse liver and bain at 0.1 to 1 mg/kg, ip after 4 hrs by FP-rhodamine-labelled gel-based competitive ABPP assay; outline: as §1

## O=C(c1cccc(-c2ccc(-c3cn(C(=O)N4CCCCC4c4ccccc4)nn3)cc2)c1)N1CCCCC1 (racemic)
Mus musculus [1]
  inhibition: Active

## O=C(O)c1cccc(-c2ccc(-c3cn(C(=O)N4CCCCC4Cc4ccccc4)nn3)cc2)c1 (racemic)
Mus musculus [2]
  inhibition: inactive
Mus musculus [3]
  inhibition: inactive
Mus musculus [4]
  inhibition: inactive
